Consider 44 molecules from ChEMBL document CHEMBL1145983, “Novel indolyl aryl sulfones active against HIV-1 carrying NNRTI resistance mutations: synthesis and SAR studies” (J Med Chem, 2003).

Test [1] has as its system Human immunodeficiency virus 1. Briefly: Selectivity ratio of CC50/EC50. Format: functional. Summed up:
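Ratio of CC50 (MTT viability of mock-infected MT-4 cells) to EC50 (MTT-based 50% protection of HIV-1-infected MT-4 cells from cytopathicity), both determined in parallel.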

Test [2] relates to Human immunodeficiency virus 1. Briefly: Anti-HIV activity protecting MT-4 cells from HIV-1 induced cytopathogenicity. Format: functional, organism-based. As to conditions: Human immunodeficiency virus 1, MT4.
Test [3] concerns MT4. Description: Cytotoxicity, reducing the vaiability of mock-infected cells. It counts as functional. As to conditions: Homo sapiens.

Usually EC50 stands for the concentration giving half of the maximal effect. The low end stands for higher potency in that assay, the high end for lower potency in that assay. For orientation: CC50 means the concentration that lowers cell viability or growth by half. Lower therefore signals harm at low concentration. Take `CC(C)(C)c1ccc(Sc2c(C(N)=O)[nH]c3ccc(Cl)cc23)cc1`: the Selectivity index in test [1] is listed as 6. In addition, the midpoint of the response in test [2], the EC50, lay at 8 µM. The same molecule returned a half-maximal cytotoxic concentration (CC50) in test [3] of 45 µM.
In turn, `CCOC(=O)c1cc2cc(Cl)ccc2n1S(=O)(=O)c1cc(Cl)ccc1[N+](=O)[O-]` had an EC50 in test [2] greater than 31 µM. The molecule further had a CC50 in test [3] of 31 µM.
`CCOC(=O)c1[nH]c2ccccc2c1Sc1cc(Cl)ccc1N` yielded a 50% effective concentration (EC50) in test [2] greater than 200 µM. In test [3], the CC50 was greater than 200 µM.
`Cc1cc(C)cc(S(=O)(=O)c2c(C(N)=O)[nH]c3ccc(Br)cc23)c1`: the Selectivity index in test [1] is given as 9000. In test [2], this molecule gave an EC50 of 0.002 µM. In test [3], the CC50 worked out at 18 µM.
`NC(=O)c1cn(S(=O)(=O)c2ccccc2)c2ccc(Cl)cc12` gave an EC50 in test [2] greater than 200 µM. In test [3], this molecule returned a CC50 of 200 µM.
`CCOC(=O)c1cc2cc(Cl)ccc2n1S(=O)(=O)c1ccccc1` showed an EC50 in test [2] greater than 200 µM. The molecule further had a 50% cytotoxic concentration (CC50) in test [3] greater than 200 µM.
On to `NC(=O)c1[nH]c2ccc(Cl)cc2c1S(=O)(=O)c1ccc(F)cc1`, for which, in test [1], the Selectivity index amounted to 1214. A half-maximal effect in test [2] (EC50) was put at 0.014 µM. Besides, it took 17 µM to reach half-maximal cytotoxicity in test [3] (CC50).
Regarding `NC(=O)c1[nH]c2ccc(Cl)cc2c1Sc1c(Cl)cccc1Cl`, the Selectivity index in test [1] is 51. The molecule further gave an EC50 in test [2] of 1.2 µM. It took 61 µM to reach half-maximal cytotoxicity in test [3] (CC50).
Take `CC(=O)c1ccc2[nH]c(C(N)=O)c(S(=O)(=O)c3cc(C)cc(C)c3)c2c1`: in test [1], the Selectivity index is greater than 13300. Further, the concentration for a half-maximal effect (EC50) in test [2] was determined as 0.015 µM. The CC50 in test [3] is greater than 200 µM.
Regarding `Cc1cc(C)cc(S(=O)(=O)c2c(C(N)=O)[nH]c3ccc(C(C)O)cc23)c1` (stereo unspecified), the Selectivity index in test [1] was greater than 8000. It took 0.025 µM to reach a half-maximal effect in test [2] (EC50). In addition, the CC50 in test [3] is greater than 200 µM.
Take `CCOC(=O)c1[nH]c2ccc(Cl)cc2c1S(=O)(=O)c1cc(Cl)ccc1N`: the Selectivity index in test [1] was 105. Besides, in test [2], it took 1.9 µM to reach a half-maximal effect (EC50). The molecule also came in with a CC50 in test [3] greater than 200 µM.
Turning to `NNC(=O)c1[nH]c2ccc(Cl)cc2c1Sc1cc(Cl)ccc1N`, the EC50 in test [2] is greater than 13 µM. The molecule further displayed a CC50 in test [3] of 13 µM.
Take `NC(=O)c1[nH]c2ccccc2c1S(=O)(=O)c1cc(Cl)ccc1N`: the Selectivity index in test [1] worked out at 11.7. For the same molecule, it took 0.3 µM to reach a half-maximal effect in test [2] (EC50). Further, the midpoint of cytotoxicity in test [3], the CC50, lay at 3.5 µM.
For the molecule `CCOC(=O)c1[nH]c2ccccc2c1Sc1ccccc1`, in test [2], the EC50 was greater than 200 µM. Also, in test [3], the CC50 was greater than 200 µM.
On to `CC(C)OC(=O)c1cn(S(=O)(=O)c2ccccc2)c2ccc(Cl)cc12`, for which the EC50 in test [2] was greater than 200 µM. For the same molecule, the CC50 in test [3] was greater than 200 µM.
`NC(=O)c1[nH]c2ccc(Cl)cc2c1Sc1ccccc1`: in test [1], the Selectivity index is reported as 450. Further, in test [2], the EC50 came to 0.02 µM. This molecule also gave a CC50 in test [3] of 9 µM.
Consider `NNC(=O)c1cc2ccccc2n1S(=O)(=O)c1ccccc1`, for which the EC50 in test [2] was greater than 200 µM. For the same molecule, in test [3], the CC50 is greater than 200 µM.
With `NNC(=O)c1[nH]c2ccc(Cl)cc2c1S(=O)(=O)c1cc(Cl)ccc1N`, the Selectivity index in test [1] turned out to be 63. Also, the EC50 in test [2] was found to be 0.3 µM. In addition, the CC50 in test [3] was found to be 19 µM.
Regarding `CC(C)OC(=O)c1cn(S(=O)(=O)c2ccccc2)c2ccccc12`, in test [2], the EC50 was greater than 54 µM. The CC50 in test [3] was 54 µM.
Take `NNC(=O)c1[nH]c2ccccc2c1S(=O)(=O)c1ccccc1`: in test [1], the Selectivity index came to 266. The molecule also gave a 50% effective concentration (EC50) in test [2] of 0.5 µM. Further, in test [3], the CC50 was 133 µM.
In the same order, the values of `CC(C)c1ccc(Sc2c(C(N)=O)[nH]c3ccc(Cl)cc23)cc1` are 27, 1.9 µM and 52 µM.
With `CC(C)(C)c1ccc(S(=O)(=O)c2c(C(N)=O)[nH]c3ccc(Cl)cc23)cc1`, the Selectivity index in test [1] is listed as 200. In test [2], this molecule displayed an EC50 of 0.13 µM. It took 26 µM to reach half-maximal cytotoxicity in test [3] (CC50).
Turning to `O=S(=O)(c1ccccc1)n1ccc2ccccc21`, the EC50 in test [2] was greater than 150 µM. The molecule further had a CC50 in test [3] of 150 µM.
Regarding `Cc1ccc(Sc2c(C(=O)NN)[nH]c3ccc(Cl)cc23)cc1`, in test [1], the Selectivity index is 86. For the same molecule, the EC50 in test [2] is 1.5 µM. In test [3], this molecule had a CC50 of 129 µM.
Molecule `CCOC(=O)c1cn(S(=O)(=O)c2ccccc2)c2ccc(Cl)cc12` came in with an EC50 in test [2] greater than 42 µM. In addition, the midpoint of cytotoxicity in test [3], the CC50, lay at 42 µM.
The matching figures for `CCOC(=O)c1cc2cc(Cl)ccc2n1S(=O)(=O)c1ccc(Cl)cc1`: greater than 200 µM and greater than 200 µM.
In the same order, the values of `NC(=O)c1cn(S(=O)(=O)c2ccccc2)c2ccccc12` are greater than 32 µM and 32 µM.
Regarding `CC(C)c1ccc(S(=O)(=O)c2c(C(N)=O)[nH]c3ccc(Cl)cc23)cc1`, the Selectivity index in test [1] is greater than 2500. The molecule also yielded an EC50 in test [2] of 0.08 µM. The molecule also had a CC50 in test [3] greater than 200 µM.
Consider `CCOC(=O)c1[nH]c2ccccc2c1S(=O)(=O)c1cc(Cl)ccc1N`, for which the Selectivity index in test [1] is recorded as greater than 91. This molecule displayed an EC50 in test [2] of 2.5 µM. In test [3], this molecule returned a CC50 greater than 200 µM.
Regarding `NNC(=O)c1[nH]c2ccc(Cl)cc2c1S(=O)(=O)c1ccccc1`, the Selectivity index in test [1] was greater than 20000. The molecule further showed an EC50 in test [2] of 0.01 µM. In test [3], this molecule displayed a cytotoxic concentration (CC50) greater than 200 µM.
As for `NNC(=O)c1[nH]c2ccc(Cl)cc2c1S(=O)(=O)c1ccc(F)cc1`, in test [1], the Selectivity index is listed as 147. In test [2], this molecule displayed a 50% effective concentration (EC50) of 0.3 µM. The CC50 in test [3] came to 44 µM.
Regarding `NC(=O)c1[nH]c2ccccc2c1Sc1ccccc1`, the Selectivity index in test [1] is given as 10. In test [2], this molecule returned a half-maximal effective concentration (EC50) of 1.4 µM. Also, half-maximal cytotoxicity in test [3] (CC50) was put at 14 µM.
With `CCOC(=O)c1[nH]c2ccc(Cl)cc2c1Sc1ccccc1N`, in test [1], the Selectivity index was greater than 87. The molecule also returned an EC50 in test [2] of 2.3 µM. In addition, the CC50 in test [3] is greater than 200 µM.
Consider `CCOC(=O)c1[nH]c2ccccc2c1S(=O)(=O)c1ccccc1`, for which, in test [1], the Selectivity index is reported as 42. For the same molecule, the EC50 in test [2] was 3.7 µM. Moreover, it took 157 µM to reach half-maximal cytotoxicity in test [3] (CC50).
Turning to `CCOC(=O)c1[nH]c2ccc(Cl)cc2c1S(=O)(=O)c1ccccc1N`, the concentration giving a half-maximal response (EC50) in test [2] was greater than 200 µM. The same molecule had a CC50 in test [3] greater than 200 µM.
In the case of `CCOC(=O)c1cc2ccccc2n1S(=O)(=O)c1ccccc1`, the EC50 in test [2] was greater than 200 µM. In test [3], the CC50 was greater than 200 µM.
Take `NNC(=O)c1[nH]c2ccc(Cl)cc2c1Sc1ccccc1`: the Selectivity index in test [1] amounted to 88. In addition, in test [2], the EC50 amounted to 0.5 µM. In test [3], this molecule showed a CC50 of 44 µM.
As for `CCOC(=O)c1cn(S(=O)(=O)c2ccccc2)c2ccccc12`, the EC50 in test [2] was greater than 32 µM. The cytotoxic concentration (CC50) in test [3] was 32 µM.
Turning to `CCOC(=O)c1cc2ccccc2n1S(=O)(=O)c1cc(Cl)ccc1N`, the Selectivity index in test [1] was 28. Moreover, the EC50 in test [2] came out at 1.8 µM. In addition, in test [3], the CC50 came out at 50 µM.
As for `Cc1ccc(Sc2c(C(N)=O)[nH]c3ccc(Cl)cc23)cc1`, in test [2], the half-maximal effective concentration (EC50) is greater than 0.45 µM. In test [3], this molecule returned a CC50 of 0.45 µM.
The matching figures for `O=S(=O)(c1ccccc1)n1ccc2cc(Cl)ccc21`: greater than 75 µM and 75 µM.
Regarding `NC(=O)c1cc2ccccc2n1S(=O)(=O)c1ccccc1`, the midpoint of the response in test [2], the EC50, lay at 15 µM. In test [3], this molecule gave a CC50 greater than 200 µM.
With `CCOC(=O)c1cc2ccccc2n1S(=O)(=O)c1ccccc1[N+](=O)[O-]`, the EC50 in test [2] was greater than 200 µM. Moreover, the 50% cytotoxic concentration (CC50) in test [3] is greater than 200 µM.
Molecule `CCOC(=O)c1cc2ccccc2n1S(=O)(=O)c1cc(Cl)ccc1[N+](=O)[O-]` came in with an EC50 in test [2] greater than 100 µM. Further, the cytotoxic concentration (CC50) in test [3] is greater than 100 µM.
